# Assay results published in ChEMBL document CHEMBL1158482, “Dopamine D2, D3, and D4 selective phenylpiperazines as molecular probes to explore the origins of subtype specific receptor binding” (J Med Chem, 2009).
# How the values were obtained:
# Format in all cases: cell-based
# [1] = Displacement of [3H]spiperone from human cloned dopamine D2L receptor D3.32E mutant expressed in HEK293 cells
# Summary of the method: (§1)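 Wild-type or mutant receptor cDNA transiently transfected into HEK-293 cells (CaHPO4 or TransIT-293), grown in MEM with 10% FBS at 37 °C, 5% CO2, harvested 48 h post-transfection. Membranes prepared by homogenization and spin at 50000g.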
# [2] = Displacement of [3H]spiperone from human cloned dopamine D2L receptor L2.64F mutant expressed in HEK293 cells; summary of the method: as §1
# [3] = Displacement of [3H]spiperone from human cloned dopamine D2L receptor H6.55F mutant expressed in HEK293 cells; summary of the method: as §1
# [4] = Displacement of [3H]spiperone from human cloned dopamine D2L receptor V2.61F/FV3.28,3.29LM mutant expressed in HEK293 cells; summary of the method: as §1
# [5] = Displacement of [3H]spiperone from human cloned dopamine D2L receptor V2.61F mutant expressed in HEK293 cells; summary of the method: as §1
# [6] = Displacement of [3H]spiperone from human cloned dopamine D2L receptor H6.55A mutant expressed in HEK293 cells; summary of the method: as §1
# [7] = Displacement of [3H]spiperone from human cloned dopamine D2L receptor FV3.28,3.29LM mutant expressed in HEK293 cells; summary of the method: as §1
# [8] = tested on: HEK293; assay: Selectivity ratio of Ki for human cloned dopamine D3 receptor FV3.28,3.29LM mutant to Ki for wild type human cloned dopamine D3 receptor expressed in HEK293 cells
# Summary of the method: (§2)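 Wild-type or mutant receptor cDNA transiently transfected into HEK-293 cells, which were grown in MEM with 10% FBS at 37 °C and 5% CO2 and harvested 48 h after transfection. Membranes were homogenised and pelleted at 50000g. Competition against [3H]spiperone (0.1-0.7 nM final) used 20-200 μg/mL protein. Ki was derived from EC50, 2-18 independent experiments in triplicate. Ratios are mutant Ki over wild-type Ki.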
# [9] = tested on: CHO; assay: Selectivity ratio of Ki for human cloned dopamine D2L receptor to Ki for human cloned dopamine D3 receptor expressed in CHO cells
# [10] = tested on: HEK293; assay: Selectivity ratio of Ki for human cloned dopamine D2L receptor V2.61F/FV3.28,3.29LM mutant to Ki for wild type human cloned dopamine D2L receptor expressed in HEK293 cells; summary of the method: as §2
# [11] = tested on: HEK293; assay: Selectivity ratio of Ki for human cloned dopamine D2L receptor V2.61F mutant to Ki for wild type human cloned dopamine D2L receptor expressed in HEK293 cells; summary of the method: as §2
# [12] = biological target: T1, D(4) dopamine receptor (Homo sapiens, UniProt P21917); assay: Displacement of [3H]spiperone from human cloned dopamine D4 receptor expressed in CHO cells
# T1 sequence (P21917 whole entry): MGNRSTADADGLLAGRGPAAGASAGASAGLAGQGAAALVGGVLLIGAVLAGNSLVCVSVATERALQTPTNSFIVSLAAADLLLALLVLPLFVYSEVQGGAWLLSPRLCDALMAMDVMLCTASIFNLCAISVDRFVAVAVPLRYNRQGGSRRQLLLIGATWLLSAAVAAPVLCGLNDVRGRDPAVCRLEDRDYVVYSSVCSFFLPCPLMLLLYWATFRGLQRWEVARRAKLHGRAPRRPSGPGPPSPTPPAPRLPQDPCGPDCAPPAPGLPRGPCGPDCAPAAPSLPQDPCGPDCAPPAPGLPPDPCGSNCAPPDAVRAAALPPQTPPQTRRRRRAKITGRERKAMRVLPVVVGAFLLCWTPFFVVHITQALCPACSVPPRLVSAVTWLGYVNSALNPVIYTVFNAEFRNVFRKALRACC
# Summary of the method: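 Membranes from CHO cells stably expressing human D4 (Bmax 700-1800 fmol/mg). Curves fit by nonlinear regression, sigmoid model giving IC50 and slope; Ki ± SEM from 2-9 experiments in triplicate.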
# [13] = biological target: T2, D(3) dopamine receptor (Homo sapiens, UniProt P35462); assay: Displacement of [3H]spiperone from human cloned dopamine D3 receptor FV3.28,3.29LM mutant expressed in HEK293 cells
# [14] = tested on: HEK293; assay: Selectivity ratio of Ki for human cloned dopamine D2L receptor FV3.28,3.29LM mutant to Ki for wild type human cloned dopamine D2L receptor expressed in HEK293 cells; summary of the method: as §2
# [15] = biological target: T3, D(2) dopamine receptor (Homo sapiens, UniProt P14416); assay: Displacement of [3H]spiperone from human cloned dopamine D2L receptor expressed in CHO cells
# [16] = tested on: HEK293; assay: Selectivity ratio of Ki for human cloned dopamine D3 receptor V2.61F/FV3.28,3.29LM mutant to Ki for wild type human cloned dopamine D3 receptor expressed in HEK293 cells; summary of the method: as §2
# [17] = biological target: T2, D(3) dopamine receptor; assay: Displacement of [3H]spiperone from wild type human cloned dopamine D3 receptor expressed in HEK293 cells
# [18] = tested on: CHO; assay: Selectivity ratio of Ki for human cloned dopamine D2L receptor to Ki for human cloned dopamine D4 receptor expressed in CHO cells
# [19] = biological target: T3, D(2) dopamine receptor; assay: Displacement of [3H]spiperone from wild type human cloned dopamine D2L receptor expressed in HEK293 cells
# [20] = tested on: HEK293; assay: Selectivity ratio of Ki for human cloned dopamine D2L receptor H6.55A mutant to Ki for wild type human cloned dopamine D2L receptor expressed in HEK293 cells; summary of the method: as §2
# [21] = biological target: D(3) dopamine receptor (Homo sapiens, UniProt P35462, F106L/V107M/V87F); assay: Displacement of [3H]spiperone from human cloned dopamine D3 receptor V2.61F/FV3.28,3.29LM mutant expressed in HEK293 cells
# [22] = biological target: D(3) dopamine receptor (Homo sapiens, UniProt P35462, V87F); assay: Displacement of [3H]spiperone from human cloned dopamine D3 receptor V2.61F mutant expressed in HEK293 cells
# [23] = tested on: HEK293; assay: Selectivity ratio of Ki for human cloned dopamine D3 receptor V2.61F mutant to Ki for wild type human cloned dopamine D3 receptor expressed in HEK293 cells; summary of the method: as §2
# [24] = biological target: T2, D(3) dopamine receptor; assay: Displacement of [3H]spiperone from human cloned dopamine D3 receptor expressed in CHO cells
# [25] = biological target: D(3) dopamine receptor (Homo sapiens, UniProt P35462, D110E); assay: Displacement of [3H]spiperone from human cloned dopamine D3 receptor D3.32E mutant expressed in HEK293 cells
# [26] = biological target: D(3) dopamine receptor (Homo sapiens, UniProt P35462, H349A); assay: Displacement of [3H]spiperone from human cloned dopamine D3 receptor H6.55A mutant expressed in HEK293 cells
# [27] = tested on: HEK293; assay: Selectivity ratio of Ki for human cloned dopamine D3 receptor V180E/S182I mutant to Ki for wild type human cloned dopamine D3 receptor expressed in HEK293 cells; summary of the method: as §2
# [28] = biological target: T2, D(3) dopamine receptor; assay: Displacement of [3H]spiperone from human cloned dopamine D3 receptor L2.64F mutant expressed in HEK293 cells
# [29] = biological target: D(2) dopamine receptor (Homo sapiens, UniProt P14416, E181V/I183S); assay: Displacement of [3H]spiperone from human cloned dopamine D2L receptor E181V/I183S mutant expressed in HEK293 cells; summary of the method: as §2
# [30] = tested on: HEK293; assay: Selectivity ratio of Ki for human cloned dopamine D2L receptor L2.64F mutant to Ki for wild type human cloned dopamine D2L receptor expressed in HEK293 cells; summary of the method: as §2
# [31] = biological target: D(3) dopamine receptor (Homo sapiens, UniProt P35462, S182I/V180E); assay: Displacement of [3H]spiperone from human cloned dopamine D3 receptor V180E/S182I mutant expressed in HEK293 cells
# [32] = tested on: HEK293; assay: Selectivity ratio of Ki for human cloned dopamine D2L receptor E181V/I183S mutant to Ki for wild type human cloned dopamine D2L receptor expressed in HEK293 cells; summary of the method: as §2
# [33] = biological target: T1, D(4) dopamine receptor; assay: Displacement of [3H]spiperone from wild type human cloned dopamine D4 receptor expressed in HEK293 cells
# [34] = tested on: HEK293; assay: Selectivity ratio of Ki for human cloned dopamine D3 receptor H6.55A mutant to Ki for wild type human cloned dopamine D3 receptor expressed in HEK293 cells; summary of the method: as §2
# [35] = tested on: HEK293; assay: Selectivity ratio of Ki for human cloned dopamine D3 receptor L2.64F mutant to Ki for wild type human cloned dopamine D3 receptor expressed in HEK293 cells; summary of the method: as §2
# [36] = tested on: HEK293; assay: Selectivity ratio of Ki for human cloned dopamine D2L receptor H6.55F mutant to Ki for wild type human cloned dopamine D2L receptor expressed in HEK293 cells; summary of the method: as §2
# [37] = tested on: HEK293; assay: Selectivity ratio of Ki for human cloned dopamine D2L receptor D3.32E mutant to Ki for wild type human cloned dopamine D2L receptor expressed in HEK293 cells; summary of the method: as §2
# [38] = tested on: HEK293; assay: Selectivity ratio of Ki for human cloned dopamine D3 receptor D3.32E mutant to Ki for wild type human cloned dopamine D3 receptor expressed in HEK293 cells; summary of the method: as §2
# Sequence of D(3) dopamine receptor (Homo sapiens, UniProt P35462, V87F) (P35462 as listed by the source V87F): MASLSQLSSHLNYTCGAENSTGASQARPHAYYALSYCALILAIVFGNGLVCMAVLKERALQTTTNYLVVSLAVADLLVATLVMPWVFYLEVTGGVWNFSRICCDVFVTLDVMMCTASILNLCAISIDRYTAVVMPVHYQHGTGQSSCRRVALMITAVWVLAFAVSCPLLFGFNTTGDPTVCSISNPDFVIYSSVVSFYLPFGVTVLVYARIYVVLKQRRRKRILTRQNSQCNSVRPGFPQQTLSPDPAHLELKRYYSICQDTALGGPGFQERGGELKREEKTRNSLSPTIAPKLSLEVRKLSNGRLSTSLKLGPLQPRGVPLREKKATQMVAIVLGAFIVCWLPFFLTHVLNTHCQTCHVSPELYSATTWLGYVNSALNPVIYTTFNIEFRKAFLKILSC
# T3 sequence (P14416 whole entry): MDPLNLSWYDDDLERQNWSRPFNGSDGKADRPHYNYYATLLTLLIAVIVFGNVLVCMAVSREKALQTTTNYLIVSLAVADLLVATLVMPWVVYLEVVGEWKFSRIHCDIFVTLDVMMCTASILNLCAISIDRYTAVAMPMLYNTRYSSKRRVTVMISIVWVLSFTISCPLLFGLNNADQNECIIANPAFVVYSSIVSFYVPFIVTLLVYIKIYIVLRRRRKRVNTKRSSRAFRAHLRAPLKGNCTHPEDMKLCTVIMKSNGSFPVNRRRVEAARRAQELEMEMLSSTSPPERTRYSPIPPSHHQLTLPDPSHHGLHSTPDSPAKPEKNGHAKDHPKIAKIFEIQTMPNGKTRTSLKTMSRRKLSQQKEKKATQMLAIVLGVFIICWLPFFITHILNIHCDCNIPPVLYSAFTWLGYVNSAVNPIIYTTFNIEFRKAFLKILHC
# T2 sequence (P35462 whole entry): as the sequence (P35462 as listed by the source V87F) above, with S9G, F87V counted along it
# Sequence of D(3) dopamine receptor (Homo sapiens, UniProt P35462, F106L/V107M/V87F) (P35462 as listed by the source V87F/F106L/V107M): as the sequence (P35462 as listed by the source V87F) above, with F106L, V107M counted along it
# Sequence of D(3) dopamine receptor (Homo sapiens, UniProt P35462, D110E) (P35462 as listed by the source D110E): as the sequence (P35462 as listed by the source V87F) above, with F87V, D110E counted along it
# Sequence of D(2) dopamine receptor (Homo sapiens, UniProt P14416, E181V/I183S) (P14416 whole entry E181V/I183S): as the sequence (P14416 whole entry) above, with E181V, I183S counted along it
# Sequence of D(3) dopamine receptor (Homo sapiens, UniProt P35462, H349A) (P35462 as listed by the source H349A): as the sequence (P35462 as listed by the source V87F) above, with F87V, H349A counted along it
# Sequence of D(3) dopamine receptor (Homo sapiens, UniProt P35462, S182I/V180E) (P35462 as listed by the source V180E/S182I): as the sequence (P35462 as listed by the source V87F) above, with F87V, V180E, S182I counted along it
Compound,Ki [1],Ki [2],Ki [3],Ki [4],Ki [5],Ki [6],Ki [7],Ratio Ki [8],Ratio Ki [9],Ratio Ki [10],Ratio Ki [11],Ki [13],Ratio Ki [14],Ratio Ki [16],Ki [17],Ratio Ki [18],Ki [19],Ratio Ki [20],Ki [21],Ki [22],also measured
COc1ccccc1N1CCN(CCCNC(=O)c2cnn3ccccc23)CC1,720 nM,390 nM,69 nM,83 nM,450 nM,1.6 nM,110 nM,–,–,–,–,–,–,–,–,–,–,–,–,–,–
COc1ccccc1N1CCN(CCCCNC(=O)c2cc3ccccn3n2)CC1,3500 nM,940 nM,340 nM,120 nM,920 nM,21 nM,220 nM,–,–,–,–,–,–,–,–,–,–,–,–,–,–
Clc1ccc(N2CCN(CCCCCc3cc4ccccn4n3)CC2)cc1,–,–,–,470 nM,740 nM,170 nM,1100 nM,2.4,0.43,2.1,3.3,530 nM,4.9,5.1,220 nM,3.5,220 nM,0.74,1100 nM,1900 nM,Ki [12]: 46 nM; Ki [15]: 160 nM; Ratio Ki [23]: 8.8; Ki [24]: 370 nM
CSc1ccccc1N1CCN(CCCCNC(=O)c2cc3ccccn3n2)CC1,1300 nM,120 nM,160 nM,–,130 nM,11 nM,65 nM,36,46,0.7,3.4,33 nM,1.8,80,160 nM,0.25,37 nM,0.3,18 nM,230 nM,Ki [25]: 0.5 nM; Ki [26]: 0.76 nM; Ratio Ki [27]: 1.5; Ki [28]: 58 nM; Ki [29]: 130 nM; Ki [12]: 65 nM; Ratio Ki [30]: 3; Ki [15]: 16 nM; Ki [31]: 40 nM; Ratio Ki [32]: 3.4; Ki [33]: 310 nM; Ratio Ki [34]: 1.3; Ratio Ki [35]: 66; Ratio Ki [36]: 4.3; Ratio Ki [37]: 34; Ki [24]: 0.35 nM
Clc1ccc(N2CCN(Cc3cc4ccccn4n3)CC2)cc1,5100 nM,2000 nM,1600 nM,66 nM,1200 nM,320 nM,300 nM,0.09,0.64,0.03,0.53,730 nM,0.13,0.009,8300 nM,1500,2300 nM,0.14,76 nM,9200 nM,Ki [25]: 12000 nM; Ki [26]: 46 nM; Ratio Ki [27]: 0.31; Ki [28]: 1600 nM; Ki [29]: 47000 nM; Ratio Ki [38]: 1.4; Ratio Ki [30]: 0.89; Ki [31]: 2500 nM; Ratio Ki [32]: 19; Ki [33]: 6.8 nM; Ratio Ki [34]: 0.005; Ratio Ki [23]: 1.1; Ratio Ki [35]: 0.19; Ratio Ki [36]: 0.7; Ratio Ki [37]: 2.2
